# Reference: article PMC3131463 (Journal of medicinal chemistry, 2011)
# Values joined by “and” are separate entries in the source; they are usually repeats but may differ in a detail not shown here. Equal entries are not always repeated.
# Tests used:
# [1] = system: LPS-induced NO production in RAW 264 macrophage cells; assay: Suppression of LPS-induced NO production in RAW 264.7 macrophage cells; format: cell-based
# human whole blood = assay: Agonism / hemolysis in human whole blood; format: cell-based; conditions: up to 1 mM
# Procedure, shortened: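 Human whole blood from healthy consenting donors, anticoagulated with lepirudin (final 50 µg/mL), was added to tubes holding test compound or PBS with Ca2+/Mg2+. It was preincubated 5–10 min at 37 °C, then given E. coli 0111:B4 ultra-pure LPS (100 ng/mL) or endotoxin-free PBS and rotated 2 h at 37 °C. EDTA (final 10 mM) was added, and plasma TNF-α, IL-8 and IL-6 were measured by singleplex Bio-plex.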
# MARK1 = MARK1 (Homo sapiens, UniProt Q9P0L2); assay: KinaseSeeker kinase profiling, MARK1; format: binding; conditions: read-out: inhibition of MARK1 (most inhibited kinase)
# [2] = system: AKT1, CAMK1, DDR2, GSK-3α, MAPK1, MET, PAK1, PDGFRB, PIM1, PKC-γ, PLK4, and SRC; assay: KinaseSeeker kinase profiling, panel of 12 kinases; format: binding; conditions: at respective RAW264.7 IC50 concentrations (1j 28 µM, 1s 16 µM)
# [3] = Metabolic stability in human liver microsomes; format: in vitro ADME
# Procedure, shortened: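 Test compound (1 µM, <0.25% DMSO) was incubated at 37 °C with human liver microsomal protein (0.5 mg/mL). Cofactors were added to start reactions at 0, 10, 20, 30 and 60 min, with a 5 µM testosterone positive control. NADPH addition was confirmed by fluorimetry. Compound-to-internal-standard peak-area ratio was read by LC-MS/MS without a standard curve. CLint = elimination rate constant / protein concentration.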
# PKC-γ = PKC-γ (Homo sapiens, UniProt P05129); assay: KinaseSeeker kinase profiling, PKC-γ; format: binding; conditions: read-out: inhibition of PKC-γ (most inhibited kinase)
# MDR1-MDCK monolayer = assay: MDR1-MDCK permeability assay; format: in vitro ADME; conditions: 5 µM, apical to basolateral and basolateral to apical
# [4] = Metabolic stability in human liver S9 fractions; format: in vitro ADME
# Procedure, shortened: (§1)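 Test compound (1 µM, <0.25% DMSO) was incubated at 37 °C with pooled liver S9 protein (1 mg/mL) and 1 mM each of NADPH, UDPGA, PAPS and GSH. Cofactors were added to start reactions at 0, 10, 20, 30 and 60 min, with testosterone and 7-hydroxycoumarin (20 µM each) as positive controls. Depletion was followed by LC-MS/MS peak-area ratio to internal standard, without a standard curve. CLint = k/P.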
# [5] = Metabolic stability in rat liver S9 fractions; format: in vitro ADME
# Procedure, shortened: as §1
# CYP1A2 = target: T1, CYP1A2 (Homo sapiens, UniProt P05177); assay: CYP IC50 in human liver microsomes, CYP1A2; format: in vitro ADME
# T1 sequence (P05177 1-516): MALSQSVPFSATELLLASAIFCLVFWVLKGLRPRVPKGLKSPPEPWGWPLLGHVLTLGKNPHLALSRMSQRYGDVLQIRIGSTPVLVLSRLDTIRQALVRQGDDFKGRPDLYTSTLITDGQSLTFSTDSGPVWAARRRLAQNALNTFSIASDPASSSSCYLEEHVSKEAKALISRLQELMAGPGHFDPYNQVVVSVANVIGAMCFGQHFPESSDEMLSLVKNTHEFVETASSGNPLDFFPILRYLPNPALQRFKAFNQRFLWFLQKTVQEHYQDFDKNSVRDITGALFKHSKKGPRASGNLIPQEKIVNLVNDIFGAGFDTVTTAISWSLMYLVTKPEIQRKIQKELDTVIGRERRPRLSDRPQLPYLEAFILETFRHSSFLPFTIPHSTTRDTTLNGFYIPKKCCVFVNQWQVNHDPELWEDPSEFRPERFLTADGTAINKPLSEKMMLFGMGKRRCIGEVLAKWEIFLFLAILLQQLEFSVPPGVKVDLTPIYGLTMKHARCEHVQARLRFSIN
# Procedure, shortened: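 Test compound was run at eight concentrations (0–100 µM), with α-naphthoflavone as positive control. Protein was precipitated and acetaminophen formation measured by LC-MS/MS. IC50 came from a sigmoidal nonlinear regression fit.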
# Chain of MARK1 (Q9P0L2 whole entry, species assumed): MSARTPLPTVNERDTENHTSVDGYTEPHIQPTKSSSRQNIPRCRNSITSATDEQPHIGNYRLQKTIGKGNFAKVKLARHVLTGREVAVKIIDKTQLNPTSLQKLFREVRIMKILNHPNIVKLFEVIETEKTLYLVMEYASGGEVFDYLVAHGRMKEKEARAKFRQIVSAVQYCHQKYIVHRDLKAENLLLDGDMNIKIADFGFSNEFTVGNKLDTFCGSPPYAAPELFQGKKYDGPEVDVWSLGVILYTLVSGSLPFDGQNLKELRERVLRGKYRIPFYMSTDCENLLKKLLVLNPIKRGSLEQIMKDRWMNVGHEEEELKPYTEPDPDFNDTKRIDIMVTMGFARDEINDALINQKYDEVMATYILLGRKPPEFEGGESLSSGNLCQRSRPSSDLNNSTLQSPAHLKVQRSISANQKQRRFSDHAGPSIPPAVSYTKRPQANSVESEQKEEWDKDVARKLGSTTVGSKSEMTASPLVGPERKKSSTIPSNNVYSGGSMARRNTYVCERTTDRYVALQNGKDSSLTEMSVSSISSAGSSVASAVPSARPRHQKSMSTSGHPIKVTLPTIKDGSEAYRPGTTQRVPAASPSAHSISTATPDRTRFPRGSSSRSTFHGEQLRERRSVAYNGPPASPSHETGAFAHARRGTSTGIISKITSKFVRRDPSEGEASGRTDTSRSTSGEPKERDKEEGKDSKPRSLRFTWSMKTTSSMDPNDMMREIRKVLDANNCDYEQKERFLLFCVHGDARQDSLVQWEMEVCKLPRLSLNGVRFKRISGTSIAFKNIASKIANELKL
SMILES,suppression of NO signaling (in words) [1],agonistic effects with respect to cytokine release or hemolysis (human whole blood),activity retained by the majority of the kinases [2],maximal inhibition of any kinase of the panel [2],other results
"Cc1nn(Cc2ccccc2)c(C)c1CN(C)CC(O)COc1ccccc1 (stereo not drawn) [1a, 1-(((1-benzyl-3,5-dimethyl-1H-pyrazol-4-yl)methyl)(methyl)amino)-3-phenoxypropan-2-ol]",ineffective at suppressing NO signaling,no agonistic effects,,,
Cc1nn(Cc2ccccc2Cl)c(C)c1CN(C)CC(O)COc1ccc(Cl)cc1 (stereo not drawn) [1s],,,> 95% and 95%,≤ 27%,inhibition at 16 µM (MARK1): 26.7%
CCOc1ccc(OCC(O)CN(C)Cc2c(C)nn(Cc3ccccc3OC)c2C)cc1 (stereo not drawn) [1g],no detectable NO suppression,,,,
"CCOc1ccc(OCC(O)CN(C)Cc2c(C)nn(Cc3ccccc3Cl)c2C)cc1 (stereo not drawn) [1j, 1-(((1-(2-chlorobenzyl)-3,5-dimethyl-1H-pyrazol-4-yl)methyl)(methyl)amino)-3-(4-ethoxyphenoxy)propan-2-ol]",,no agonistic effects,> 95%,≤ 27%,microsomal CLint [3]: > 700 µL/min/mg; inhibition at 28 µM (PKC-γ): 22.4%; brain-blood barrier permeability classification (MDR1-MDCK monolayer): high; microsomal CLint at 1 µM [4]: 300 µL/min/mg; microsomal CLint [5]: > 350 µL/min/mg; IC50 (CYP1A2): > 100 µM
